Laboratory results from article PMC5766692 (Journal of Ginseng Research, 2017).

Key:
[1] = assay type: in vivo, Sprague Dawley rats; conditions: rat plasma, oral WG, RG, FG extracts and free ginsenosides; for Time of first peak of the plasma concentration-time curve / Time of second peak of the plasma concentration-time curve: bimodal curve
Method in brief: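 Male Sprague Dawley rats (240–260 g), fasted 12 h with water allowed, 5 per group. Dosed orally with 70% ethanol ginseng decoctions or a water mixture of pure ginsenosides (25, 86, 45, 42 mg/kg). Retro-orbital blood taken 0.083–36 h; plasma acetonitrile-precipitated with digoxin IS, dried, redissolved in methanol. Analysed by C18 UPLC-MS/MS in positive ion mode; profiles mean ± SD.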

[2] = assay type: in vivo, Sprague Dawley rats; conditions: rats, 30 min after oral RG, WG, FG extracts and free ginsenosides; heart, liver, spleen, lungs, kidneys, brain, muscle, testes
[3] = Stability of the analytes in rat plasma under different conditions; assay type: in vitro ADME; conditions: for Freeze–thaw stability, accuracy (mean ± SD): three freeze (−80°C)-thaw (room temperature) cycles; for Long-term stability, accuracy (mean ± SD): −80°C for 1 mo
Method in brief: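 Rat plasma QC samples (low, medium, high) run in five replicates by UPLC-MS/MS with digoxin IS. Long-term: stored at −80°C for 1 mo. Freeze–thaw: three cycles of −80°C freezing and room-temperature thawing. Post-preparative: extracted QC samples held in the autosampler at 15°C for 24 h. Precision […] taken as relative standard deviation of QC concentrations.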

[4] = Stability of the analytes in rat tissue homogenates under different conditions; assay type: in vitro ADME; conditions: for Short-term stability, accuracy (mean ± SD) / Freeze–thaw stability, accuracy (mean ± SD) / Long-term stability, accuracy (mean ± SD): tissue; for Freeze–thaw stability, accuracy (mean ± SD): three freeze (−80°C)-thaw (room temperature) cycles; for Long-term stability, accuracy (mean ± SD): −80°C for 1 mo
Method in brief: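 Tissues rinsed in pH 7.4 sodium phosphate buffer, 0.5 g homogenised in 1 mL saline, then acetonitrile and digoxin IS added. Supernatant dried and redissolved in methanol for UPLC-MS/MS. QC tissue samples run in five replicates after storage at −80°C for 1 mo. Brain QC samples also put through three −80°C/room-temperature freeze–thaw cycles.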

[5] = mouse; higher than free ginsenoside Re; cited from earlier work

Time of first peak of the plasma concentration-time curve [1] [min]	Time of second peak of the plasma concentration-time curve [1] [h]	Short-term stability, accuracy (mean ± SD) ([3]; plasma, spiked 0.5 μg/mL) [%]	Freeze–thaw stability, accuracy (mean ± SD) ([3]; plasma, spiked 0.5 μg/mL) [%]	Long-term stability, accuracy (mean ± SD) ([3]; plasma, spiked 0.5 μg/mL) [%]	Short-term stability, accuracy (mean ± SD) ([3]; plasma, spiked 1.0 μg/mL) [%]	Freeze–thaw stability, accuracy (mean ± SD) ([3]; plasma, spiked 1.0 μg/mL) [%]	Long-term stability, accuracy (mean ± SD) ([3]; plasma, spiked 1.0 μg/mL) [%]	Short-term stability, accuracy (mean ± SD) ([3]; plasma, spiked 2.0 μg/mL) [%]	Freeze–thaw stability, accuracy (mean ± SD) ([3]; plasma, spiked 2.0 μg/mL) [%]	Long-term stability, accuracy (mean ± SD) ([3]; plasma, spiked 2.0 μg/mL) [%]	Stability in rat plasma during sample extraction and storage [3]	Stability in the various tissue homogenates during sample extraction and storage [4]	Short-term stability, accuracy (mean ± SD) ([4]; spiked 0.01 μg/mL) [%]	Freeze–thaw stability, accuracy (mean ± SD) ([4]; spiked 0.01 μg/mL) [%]	Long-term stability, accuracy (mean ± SD) ([4]; spiked 0.01 μg/mL) [%]	Short-term stability, accuracy (mean ± SD) ([4]; spiked 0.2 μg/mL) [%]	Freeze–thaw stability, accuracy (mean ± SD) ([4]; spiked 0.2 μg/mL) [%]	Long-term stability, accuracy (mean ± SD) ([4]; spiked 0.2 μg/mL) [%]	Compound	Tissue distribution (main tissues) [2]	further results
15 to 30	8 to 12	102.0 ± 6.4	106.1 ± 3.4	103.7 ± 8.0	93.2 ± 7.0	107.0 ± 8.2	103.1 ± 9.4	92.1 ± 8.6	94.3 ± 4.0	94.6 ± 5.6	stable	stable	92.2 ± 2.3	100.2 ± 3.6	101.9 ± 5.3	92.3 ± 6.6	95.3 ± 6.6	92.3 ± 7.5	CC(C)=CCC[C@](C)(O[C@@H]1O[C@H](CO)[C@@H](O)[C@H](O)[C@H]1O)[C@H]1CC[C@]2(C)[C@@H]1[C@H](O)C[C@@H]1[C@@]3(C)CC[C@H](O)C(C)(C)[C@@H]3[C@@H](O[C@@H]3O[C@H](CO)[C@@H](O)[C@H](O)[C@H]3O)C[C@]12C [Rg1]	extensively distributed in the heart, lungs, and kidneys	Short-term stability, accuracy (mean ± SD) ([4]; spiked 0.05 μg/mL): 102.5 ± 3.1%; Freeze–thaw stability, accuracy (mean ± SD) ([4]; spiked 0.05 μg/mL): 93.5 ± 9.1%; Long-term stability, accuracy (mean ± SD) ([4]; spiked 0.05 μg/mL): 94.7 ± 7.4%
15 to 30	8 to 12	–	–	–	94.6 ± 5.2	106.5 ± 6.5	102.3 ± 9.6	105.3 ± 6.0	104.3 ± 8.6	102.5 ± 2.3	stable	stable	–	–	–	107.2 ± 7.3	96.5 ± 8.4	95.5 ± 5.6	CC(C)=CCC[C@](C)(O[C@@H]1O[C@H](CO)[C@@H](O)[C@H](O)[C@H]1O)[C@H]1CC[C@]2(C)[C@@H]1[C@H](O)C[C@@H]1[C@@]3(C)CC[C@H](O[C@@H]4O[C@H](CO)[C@@H](O)[C@H](O)[C@H]4O[C@@H]4O[C@H](CO)[C@@H](O)[C@H](O)[C@H]4O)C(C)(C)[C@@H]3CC[C@]12C [Rd]	mainly distributed in the kidneys	Short-term stability, accuracy (mean ± SD) ([3]; plasma, spiked 0.1 μg/mL): 92.3 ± 4.3%; Freeze–thaw stability, accuracy (mean ± SD) ([3]; plasma, spiked 0.1 μg/mL): 92.5 ± 7.7%; Long-term stability, accuracy (mean ± SD) ([3]; plasma, spiked 0.1 μg/mL): 93.6 ± 8.5%; Short-term stability, accuracy (mean ± SD) ([4]; spiked 0.5 μg/mL): 106.4 ± 8.5%; Freeze–thaw stability, accuracy (mean ± SD) ([4]; spiked 0.5 μg/mL): 95.7 ± 9.5%; Long-term stability, accuracy (mean ± SD) ([4]; spiked 0.5 μg/mL): 92.0 ± 9.4%; Short-term stability, accuracy (mean ± SD) ([4]; spiked 1.0 μg/mL): 93.8 ± 5.1%; Freeze–thaw stability, accuracy (mean ± SD) ([4]; spiked 1.0 μg/mL): 99.6 ± 3.4%; Long-term stability, accuracy (mean ± SD) ([4]; spiked 1.0 μg/mL): 94.4 ± 7.0%
15 to 30	8 to 12	94.4 ± 4.4	97.5 ± 7.0	98.7 ± 5.0	97.6 ± 3.5	99.0 ± 7.4	92.2 ± 7.4	–	–	–	stable	stable	92.2 ± 8.7	92.7 ± 8.0	93.2 ± 5.8	92.4 ± 4.8	100.7 ± 7.4	103.8 ± 6.5	CC(C)=CCC[C@](C)(O[C@@H]1O[C@H](CO)[C@@H](O)[C@H](O)[C@H]1O)[C@H]1CC[C@]2(C)[C@@H]1[C@H](O)C[C@@H]1[C@@]3(C)CC[C@H](O)C(C)(C)[C@@H]3[C@@H](O[C@@H]3O[C@H](CO)[C@@H](O)[C@H](O)[C@H]3O[C@@H]3O[C@@H](C)[C@H](O)[C@@H](O)[C@H]3O)C[C@]12C [Re]	mainly distributed in the heart and lungs	Short-term stability, accuracy (mean ± SD) ([3]; plasma, spiked 0.1 μg/mL): 102.5 ± 9.0%; Freeze–thaw stability, accuracy (mean ± SD) ([3]; plasma, spiked 0.1 μg/mL): 93.3 ± 6.2%; Long-term stability, accuracy (mean ± SD) ([3]; plasma, spiked 0.1 μg/mL): 96.6 ± 4.1%; Short-term stability, accuracy (mean ± SD) ([4]; spiked 0.05 μg/mL): 96.6 ± 2.8%; Freeze–thaw stability, accuracy (mean ± SD) ([4]; spiked 0.05 μg/mL): 103.5 ± 5.5%; Long-term stability, accuracy (mean ± SD) ([4]; spiked 0.05 μg/mL): 105.5 ± 9.4%; Absorption of ginsenoside Re from ginseng berry extract [5]: 0.33–0.75%
–	–	–	–	–	–	–	–	91.3 ± 5.3	96.2 ± 8.5	95.6 ± 7.7	stable	stable	–	–	–	102.4 ± 5.1	108.5 ± 6.0	104.5 ± 8.6	CC(C)=CCC[C@](C)(O[C@@H]1O[C@H](CO[C@@H]2O[C@H](CO)[C@@H](O)[C@H](O)[C@H]2O)[C@@H](O)[C@H](O)[C@H]1O)[C@H]1CC[C@]2(C)[C@@H]1[C@H](O)C[C@@H]1[C@@]3(C)CC[C@H](O[C@@H]4O[C@H](CO)[C@@H](O)[C@H](O)[C@H]4O[C@@H]4O[C@H](CO)[C@@H](O)[C@H](O)[C@H]4O)C(C)(C)[C@@H]3CC[C@]12C [Rb1]	mainly distributed in the heart	Time of the single peak of the plasma concentration-time curve [1]: 8 to 10 h; Short-term stability, accuracy (mean ± SD) ([3]; plasma, spiked 5.0 μg/mL): 91.5 ± 6.8%; Freeze–thaw stability, accuracy (mean ± SD) ([3]; plasma, spiked 5.0 μg/mL): 103.3 ± 6.0%; Long-term stability, accuracy (mean ± SD) ([3]; plasma, spiked 5.0 μg/mL): 106.6 ± 6.8%; Short-term stability, accuracy (mean ± SD) ([3]; plasma, spiked 10 μg/mL): 94.4 ± 7.9%; Post-preparative stability, accuracy (mean ± SD) ([3]; plasma, spiked 10 μg/mL, extracted samples in automatic sampler at 15°C for 24 h): 94.5 ± 8.0%; Freeze–thaw stability, accuracy (mean ± SD) ([3]; plasma, spiked 10 μg/mL): 98.5 ± 8.2%; Long-term stability, accuracy (mean ± SD) ([3]; plasma, spiked 10 μg/mL): 93.9 ± 8.5%; Short-term stability, accuracy (mean ± SD) ([4]; spiked 0.5 μg/mL): 101.1 ± 7.0%; Freeze–thaw stability, accuracy (mean ± SD) ([4]; spiked 0.5 μg/mL): 109.2 ± 8.1%; Long-term stability, accuracy (mean ± SD) ([4]; spiked 0.5 μg/mL): 108.1 ± 6.7%; Short-term stability, accuracy (mean ± SD) ([4]; spiked 1.0 μg/mL): 105.0 ± 5.1%; Freeze–thaw stability, accuracy (mean ± SD) ([4]; spiked 1.0 μg/mL): 103.7 ± 7.0%; Long-term stability, accuracy (mean ± SD) ([4]; spiked 1.0 μg/mL): 101.0 ± 8.7%
